Measured values taken from ChEMBL document CHEMBL4428035, “Urea derivates of ursolic, oleanolic and maslinic acid induce apoptosis and are selective cytotoxic for several human tumor cell lines” (Eur J Med Chem, 2016).
Activity calls are given as the source filed them. The rule behind the calls is not given here.

How the values were obtained:
A2780 [1] = experiment: Cell cycle arrest in human A2780 cells assessed as decrease in G1/G0 phase at 10 uM after 24 hrs by FACS analysis; assay type: functional, cell-based
Summary of the method: (§1)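 Living A2780 cells treated with 10 µM test agent for 24 h and 48 h, then examined for cell-cycle distribution by FACS. Phase populations (Sub-G1, G1/G0, S, G2/M) were quantified by model fitting and expressed as arithmetic means of the population distribution (%).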

A2780 [2] = experiment: Cell cycle arrest in human A2780 cells assessed as increase in subG1 phase at 10 uM after 48 hrs by FACS analysis; assay type: functional, cell-based; summary of the method: as §1
NIH3T3 = experiment: Cytotoxicity against mouse NIH/3T3 cells assessed as reduction in cell proliferation after 96 hrs by sulforhodamine B assay; assay type: ADME, cell-based; settings: NIH3T3, 96 h
A2780 [3] = experiment: Cell cycle arrest in human A2780 cells assessed as increase in S phase at 10 uM after 24 hrs by FACS analysis; assay type: functional, cell-based; summary of the method: as §1
A2780 [4] = experiment: Induction of apoptosis in human A2780 cells assessed as secondary necrotic cells at 10 uM after 48 hrs by Annexin V/propidium iodide staining based flow cytometry relative to control; assay type: functional
Summary of the method: (§2)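 Annexin V/propidium iodide staining of A2780 cells exposed to 10 µM compound for 24 h and 48 h, read by flow cytometry. Viable, apoptotic, necrotic and secondary-necrotic fractions were reported as relative changes versus untreated control (%).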

FaDu = experiment: Cytotoxicity against human FADU cells assessed as reduction in cell proliferation after 96 hrs by sulforhodamine B assay; assay type: functional, cell-based
A2780 [5] = experiment: Cell cycle arrest in human A2780 cells assessed as decrease in G2/M phase at 10 uM after 24 hrs by FACS analysis; assay type: functional, cell-based; summary of the method: as §1
HT-29 = experiment: Cytotoxicity against human HT-29 cells assessed as reduction in cell proliferation after 96 hrs by sulforhodamine B assay; assay type: functional, cell-based; settings: HT-29, 96 h
A2780 [6] = experiment: Cell cycle arrest in human A2780 cells assessed as decrease in S phase at 10 uM after 48 hrs by FACS analysis; assay type: functional, cell-based; summary of the method: as §1
A549 = experiment: Cytotoxicity against human A549 cells assessed as reduction in cell proliferation after 96 hrs by sulforhodamine B assay; assay type: functional, cell-based; settings: A549, 96 h
A2780 [7] = experiment: Cell cycle arrest in human A2780 cells assessed as decrease in G1/G0 phase at 10 uM after 48 hrs by FACS analysis; assay type: functional, cell-based; summary of the method: as §1
SW-1736 = experiment: Cytotoxicity against human SW1736 cells assessed as reduction in cell proliferation after 96 hrs by sulforhodamine B assay; assay type: functional, cell-based; settings: SW-1736, 96 h
MCF7 = experiment: Cytotoxicity against human MCF7 cells assessed as reduction in cell proliferation after 96 hrs by sulforhodamine B assay; assay type: functional, cell-based; settings: MCF7, 96 h
A2780 [8] = experiment: Induction of apoptosis in human A2780 cells assessed as secondary necrotic cells at 10 uM after 24 hrs by Annexin V/propidium iodide staining based flow cytometry relative to control; assay type: functional; summary of the method: as §2
A2780 [9] = experiment: Induction of apoptosis in human A2780 cells assessed as viable cells at 10 uM after 24 hrs by Annexin V/propidium iodide staining based flow cytometry relative to control; assay type: functional; settings: A2780, 24 h, read-out: Activity; summary of the method: as §2
A2780 [10] = experiment: Induction of apoptosis in human A2780 cells assessed as viable cells at 10 uM after 48 hrs by Annexin V/propidium iodide staining based flow cytometry relative to control; assay type: functional; settings: A2780, 48 h, read-out: Activity; summary of the method: as §2
A2780 [11] = experiment: Induction of apoptosis in human A2780 cells assessed as necrotic cells at 10 uM after 24 hrs by Annexin V/propidium iodide staining based flow cytometry relative to control; assay type: functional; summary of the method: as §2
A2780 [12] = experiment: Cytotoxicity against human A2780 cells assessed as reduction in cell proliferation after 96 hrs by sulforhodamine B assay; assay type: functional, cell-based; settings: A2780, 96 h
A2780 [13] = experiment: Induction of apoptosis in human A2780 cells assessed as apoptotic cells at 10 uM after 48 hrs by Annexin V/propidium iodide staining based flow cytometry relative to control; assay type: functional; summary of the method: as §2
A2780 [14] = experiment: Induction of apoptosis in human A2780 cells assessed as apoptotic cells at 10 uM after 24 hrs by Annexin V/propidium iodide staining based flow cytometry relative to control; assay type: functional; summary of the method: as §2
518A2 = experiment: Cytotoxicity against human 518A2 cells assessed as reduction in cell proliferation after 96 hrs by sulforhodamine B assay; assay type: functional, cell-based; settings: 518A2, 96 h
A2780 [15] = experiment: Induction of apoptosis in human A2780 cells assessed as necrotic cells at 10 uM after 48 hrs by Annexin V/propidium iodide staining based flow cytometry relative to control; assay type: functional; summary of the method: as §2
A2780 [16] = experiment: Induction of apoptosis in human A2780 cells assessed as caspase-3 activation up to 72 hrs by flow cytometry; assay type: functional, cell-based
Summary of the method: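 Caspase activation in A2780 cells was measured by flow cytometry after 24, 48 and 72 h of treatment.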

[17] = Selectivity index, ratio of EC50 for mouse NIH/3T3 cells to EC50 for human A2780 cells; settings: NIH/3T3 cells versus A2780 cells
[18] = Selectivity index, ratio of EC50 for mouse NIH/3T3 cells to EC50 for human HT-29 cells; settings: NIH/3T3 cells versus HT-29 cells
[19] = Selectivity index, ratio of EC50 for mouse NIH/3T3 cells to EC50 for human MCF7 cells; settings: NIH/3T3 cells versus MCF7 cells
[20] = Selectivity index, ratio of EC50 for mouse NIH/3T3 cells to EC50 for human A549 cells; settings: NIH/3T3 cells versus A549 cells
[21] = Selectivity index, ratio of EC50 for mouse NIH/3T3 cells to EC50 for human FADU cells
[22] = Selectivity index, ratio of EC50 for mouse NIH/3T3 cells to EC50 for human SW1736 cells
[23] = Selectivity index, ratio of EC50 for mouse NIH/3T3 cells to EC50 for human 518A2 cells

| SMILES | Activity (A2780 [1]) | Activity (A2780 [2]) | EC50 (NIH3T3) | Activity (A2780 [3]) | Activity (A2780 [4]) | EC50 (FaDu) | Activity (A2780 [5]) | EC50 (HT-29) | Activity (A2780 [6]) | EC50 (A549) | Activity (A2780 [7]) | EC50 (SW-1736) | EC50 (MCF7) | Activity (A2780 [8]) | change in viable cells vs control (%) at 10 µM (A2780 [9]) | viability at 10 µM (A2780 [10]) | Activity (A2780 [11]) | EC50 (A2780 [12]) | Activity (A2780 [14]) | EC50 (518A2) | other results |
| --- | --- | --- | --- | --- | --- | --- | --- | --- | --- | --- | --- | --- | --- | --- | --- | --- | --- | --- | --- | --- | --- |
| CC(=O)O[C@@H]1[C@H](OC(C)=O)C[C@]2(C)[C@H]3CC=C4[C@@H]5CC(C)(C)CC[C@]5(C(=O)NCc5ccccc5)CC[C@@]4(C)[C@]3(C)CC[C@H]2C1(C)C | Active | Active | 11.4 µM | Active | 20% | 5.5 µM | Active | 7.7 µM | Active | 15.6 µM | Active | 20.7 µM | 7.8 µM | 10% | -16% | -65% | 1% | 1.9 µM | 5% | 5.7 µM | Activity (A2780 [13]): 45%; Activity (A2780 [15]): -1% |
| CC(=O)O[C@H]1C[C@]2(C)[C@H]3CC=C4[C@@H]5CC(C)(C)CC[C@]5(NC(=O)Nc5ccccc5)CC[C@@]4(C)[C@]3(C)CC[C@H]2C(C)(C)[C@H]1OC(C)=O | Active | Active | > 120 µM | Active | – | – | Active | 2.3 µM | Active | 4.4 µM | Active | 2.8 µM | 2.8 µM | 11% | -43% | – | -1% | 0.9 µM | 33% | 1.2 µM | Activity (A2780 [16]): inactive |
| COCO[C@@H]1C[C@]2(C)[C@H]3CC=C4[C@@H]5CC(C)(C)CC[C@]5(C(=O)NCc5ccccc5)CC[C@@]4(C)[C@]3(C)CC[C@H]2C(C)(C)[C@H]1O | – | – | 16.5 µM | – | – | 3.3 µM | – | 5.2 µM | – | 12.8 µM | – | 5.4 µM | 5.5 µM | – | – | – | – | – | – | 3.2 µM | selectivity ratio [17]: 5; selectivity ratio [18]: 5; selectivity ratio [19]: 5; selectivity ratio [20]: 5 |
| COCCO[C@@H]1C[C@]2(C)[C@H]3CC=C4[C@@H]5CC(C)(C)CC[C@]5(C(=O)NCc5ccccc5)CC[C@@]4(C)[C@]3(C)CC[C@H]2C(C)(C)[C@H]1OCCOC | – | – | 15.5 µM | – | – | – | – | 4.9 µM | – | 4.9 µM | – | 4.6 µM | 6.8 µM | – | – | – | – | 2.7 µM | – | 3.5 µM | selectivity ratio [17]: 5; selectivity ratio [18]: 5; selectivity ratio [19]: 5; selectivity ratio [20]: 5; Ratio EC50 [21]: 5; Ratio EC50 [22]: 5; Ratio EC50 [23]: 5 |
| CC(=O)O[C@H]1C[C@]2(C)[C@H]3CC=C4[C@@H]5CC(C)(C)CC[C@]5(C(=O)NCc5ccccc5)CC[C@@]4(C)[C@]3(C)CC[C@H]2C(C)(C)[C@@H]1OC(C)=O | Active | Active | 7.7 µM | Active | 29% | 3.3 µM | Active | 5.2 µM | Active | 8.8 µM | Active | 5.2 µM | 7.6 µM | 9% | -12% | -75% | 1% | 1.1 µM | 4% | 2.3 µM | Activity (A2780 [13]): 45%; Activity (A2780 [15]): 0% |
| CC(=O)O[C@H]1C[C@]2(C)[C@H]3CC=C4[C@@H]5CC(C)(C)CC[C@]5(C(=O)NCc5ccccc5)CC[C@@]4(C)[C@]3(C)CC[C@H]2C(C)(C)[C@H]1OC(C)=O | Active | Active | 9.4 µM | Active | 23% | 2 µM | Active | 3.7 µM | Active | 5.6 µM | Active | 3.4 µM | 3.5 µM | 6% | -11% | -79% | -1% | 0.5 µM | 5% | 0.9 µM | Activity (A2780 [13]): 55%; Activity (A2780 [15]): 1% |
